Values after ≈ are worked out from the molar mass of the structure shown.
What was measured:
[1] = Microsomal stability, mouse liver microsomes; assay type: in vitro ADME
Method in brief: (§1)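 The test compound, taken from a 10 mM DMSO stock and diluted to 100 μM in DMSO, was added to mouse or human liver microsomes and preincubated at 37 °C for 5 min. The reaction was started with buffer/NADPH working solution (5 mM); samples without NADPH were the negative controls. Aliquots at 0 and 30 min were quenched with internal standard, centrifuged at 4 °C, and measured by LC-MS/MS.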

[2] = Microsomal stability, human liver microsomes; assay type: in vitro ADME
Method in brief: as §1

[3] = In vivo pharmacokinetic profiles in male ICR mice; settings: for AUC(0-t) / Cmax / Tmax / Vd / clearance / half-life / bioavailability: male, ICR, mouse, plasma; for bioavailability: oral
Method in brief: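 SPF male ICR mice (22–23 g), three per route. Oral 10 mg/kg (1.0 mg/mL in 0.5% carboxymethyl cellulose/0.5% Tween 80); i.v. 2 mg/kg (0.4 mg/mL in 20% HP-β-CD with 4 mol/L HCl). Plasma extracted 20:1 with acetonitrile containing internal standard; LC-MS/MS, C18, isocratic acetonitrile/water 80:20 with 0.1% formic acid. Non-compartmental parameters; F = (AUCp.o.×dosei.v.)/(AUCi.v.×dosep.o.).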

[4] = Metabolic stability in liver microsomes; assay type: in vitro ADME; settings: mouse and human liver microsomes, without NADPH
Method in brief: as §1

[5] = liver microsomes, previous reports ref 30; cited from earlier work
M. tuberculosis H37Rv = test: MIC against Mtb H37Rv, microplate alamar blue assay; assay type: cell-based, Mycobacterium tuberculosis; settings: for MIC: Mycobacterium tuberculosis, H37RV
[6] = Mouse (% remaining at 30 min) With NADPH, with NADPH
[7] = Mouse (% remaining at 30 min) Without NADPH, without NADPH
[8] = Human (% remaining at 30 min) With NADPH, with NADPH
[9] = Human (% remaining at 30 min) Without NADPH, without NADPH

Compound | remaining at 0.5 h, 1 µM [1, 6] [%] | remaining at 0.5 h, 1 µM [1, 7] [%] | remaining at 0.5 h, 1 µM [2, 8] [%] | remaining at 0.5 h, 1 µM [2, 9] [%] | AUC(0-t) ([3]; iv, 2 mg/kg) [ng·h/mL] | Cmax ([3]; iv, 2 mg/kg) [ng/mL] | Tmax ([3]; iv, 2 mg/kg) [min] | Vd ([3]; iv, 2 mg/kg) [L/kg] | clearance ([3]; iv, 2 mg/kg) [mL/min/kg] | half-life ([3]; iv, 2 mg/kg) [min] | bioavailability ([3]; 10 mg/kg) [%] | AUC(0-t) ([3]; po, 10 mg/kg) [ng·h/mL] | Cmax ([3]; po, 10 mg/kg) [ng/mL] | Tmax ([3]; po, 10 mg/kg) [min] | half-life ([3]; po, 10 mg/kg) [min] | metabolism in the absence of NADPH (in words) [4] | MIC (M. tuberculosis H37Rv) [µM] | further results
O=c1nc(N2CCN(CC3CCCCC3)CC2)sc2c([N+](=O)[O-])cc(C(F)(F)F)cc12 [Macozinone, reference compound] | 50.7 | 102 | 46.8 | 101 | 423 | 1230 | 1.98 | 5.64 | 75.8 | 51.6 | 16.7 | 354 | 251 | 15 | 101 | neither macozinone nor 1d were metabolized |  | half-life (metabolic stability) [5]: 34 to 43 min
N#Cc1cc(C(F)(F)F)cc2c(=O)nc(N3CCN(CC4CCOC4)CC3)sc12 (centres unmarked) [Compound 1e, 4-Oxo-2-(4-((tetrahydrofuran-3-yl)methyl)piperazin-1-yl)-6-(trifluoromethyl)-4H-benzo[e][1,3]thiazine-8-carbonitrile] |  |  |  |  |  |  |  |  |  |  |  |  |  |  |  |  |  | loss of potency relative to cyclopentyl methyl 1c (M. tuberculosis H37Rv; Mtb H37Rv MIC): 10 fold
N#Cc1cc(C(F)(F)F)cc2c(=O)nc(N3CCN(CC4CCCC4)CC3)sc12 [Compound 1c, 2-(4-(cyclopentylmethyl)piperazin-1-yl)-4-oxo-6-(trifluoromethyl)-4H-benzo[e][1,3]thiazine-8-carbonitrile] |  |  |  |  |  |  |  |  |  |  |  |  |  |  |  |  | 0.2 (≈ 0.0845 µg/mL) | 
N#Cc1cc(C(F)(F)F)cc2c(=O)nc(N3CCN(CC4CCCCC4)CC3)sc12 [Compound 1d, 2-(4-(cyclohexylmethyl)piperazin-1-yl)-4-oxo-6-(trifluoromethyl)-4H-benzo[e][1,3]thiazine-8-carbonitrile] | 38.6 | 96.4 | 26.3 | 102 | 445 | 1340 | 1.98 | 11.3 | 71.2 | 110 | 7.8 | 174 | 110 | 15 | 104 | neither macozinone nor 1d were metabolized | 0.13 (≈ 0.0567 µg/mL) | increase in the volume of distribution (V) relative to macozinone ([3]; i.v. dosing, mice): 2.0 fold; decrease of oral bioavailability relative to macozinone ([3]; mice): twofold; maximum plasma concentration ([3]; oral dosing, male ICR mice): 240 nM; cytotoxicity (in words) (Vero cells): no cytotoxicity
N#Cc1cc(C(F)(F)F)cc2c(=O)nc(N3CCN(CC4COC4)CC3)sc12 [Compound 1f, 2-(4-(oxetan-3-ylmethyl)piperazin-1-yl)-4-oxo-6-(trifluoromethyl)-4H-benzo[e][1,3]thiazine-8-carbonitrile] |  |  |  |  |  |  |  |  |  |  |  |  |  |  |  |  |  | antimycobacterial activity (in words) (M. tuberculosis H37Rv; Mtb H37Rv): inactive
